The target in one series is CYP2D6 (Homo sapiens, UniProt P10635). As to the kind of experiment: Inhibition of CYP2D6 in human liver microsomes at 10 uM measured after 20 mins in presence of NADPH by LC/MS/MS analysis relative to control. Particulars: liver microsomes. It is filed as ADME. The gist of the method:
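CYP isoforms 1A2, 2D6, 3A4, 2C9 and 2C19 were tested at 1 and 10 µM. Results are % inhibition compared with a no-inhibitor control, run in triplicate.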

In series [1] the target is T1, Prostaglandin E synthase (Homo sapiens) (UniProt O14684).
T1 sequence (whole entry): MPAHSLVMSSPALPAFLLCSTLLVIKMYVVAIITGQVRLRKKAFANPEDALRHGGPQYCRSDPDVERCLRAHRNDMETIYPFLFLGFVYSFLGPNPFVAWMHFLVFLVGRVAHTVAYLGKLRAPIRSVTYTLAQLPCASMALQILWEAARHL
The series is described as follows: Inhibition of recombinant human mPGES-1 expressed in CHO cells assessed as reduction in PGE2 formation at 1 uM using PGH2 a substrate preincubated for 10 mins followed by substrate addition measured after 1 min relative to control. The class given is cell-based. The method in brief: (§1)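 mPGES-1 enzyme inhibition. % inhibition values are means of two experiments in duplicate. IC50 values were derived from graphs of at least two experiments in duplicate.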

Series [2] can be described thus: Plasma concentration in Dunkin Hartley guinea pig model of LPS-induced thermal hyperalgesia pain at 200 mg/kg, po qd measured 7 hrs post dose by LC/MS/MS analysis. It is filed as ADME, organism-based, Cavia porcellus. The method in brief:
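In the guinea pig LPS thermal hyperalgesia model, plasma and CSF drug levels were measured at the pharmacodynamic time point after oral dosing. Concentrations are means of n = 8 animals per dose group.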

Series [3] concerns the target T1, Prostaglandin E synthase (Homo sapiens). As to the kind of experiment: Inhibition of recombinant human mPGES-1 expressed in CHO cells assessed as reduction in PGE2 formation at 10 uM using PGH2 a substrate preincubated for 10 mins followed by substrate addition measured after 1 min relative to control. It is filed as cell-based. The gist of the method:
as §1

Series [4] in a line: Cmax in Guinea pig at 100 mg/kg, po. It is filed as ADME, organism-based, Cavia porcellus. Set-up: dose 100 mg/kg, route oral. To be noted: in vivo. The method in brief:
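Single oral dose given to guinea pigs as a 0.5% methylcellulose suspension. Values are mean ± SD, n = 3.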

A further series deals with T2, COX2 (Homo sapiens, UniProt P35354).
T2 sequence (P35354 whole entry): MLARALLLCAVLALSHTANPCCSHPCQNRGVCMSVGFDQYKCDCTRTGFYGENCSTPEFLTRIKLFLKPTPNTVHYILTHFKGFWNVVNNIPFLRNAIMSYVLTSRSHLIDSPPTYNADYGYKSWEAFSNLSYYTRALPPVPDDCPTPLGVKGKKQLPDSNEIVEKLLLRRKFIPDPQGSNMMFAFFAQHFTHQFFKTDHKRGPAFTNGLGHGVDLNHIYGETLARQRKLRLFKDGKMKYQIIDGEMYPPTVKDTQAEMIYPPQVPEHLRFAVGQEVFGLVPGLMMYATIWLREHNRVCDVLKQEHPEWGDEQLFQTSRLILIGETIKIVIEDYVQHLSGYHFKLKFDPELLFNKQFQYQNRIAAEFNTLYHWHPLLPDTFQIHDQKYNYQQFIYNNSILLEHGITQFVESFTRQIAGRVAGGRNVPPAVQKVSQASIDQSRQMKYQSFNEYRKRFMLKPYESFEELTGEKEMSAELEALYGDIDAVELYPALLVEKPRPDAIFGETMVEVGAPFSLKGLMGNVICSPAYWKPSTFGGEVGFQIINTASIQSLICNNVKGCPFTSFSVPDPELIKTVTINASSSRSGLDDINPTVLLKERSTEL
As to the kind of experiment: Inhibition of recombinant human N-terminal His-tagged COX2 expressed in baculovirus infected Sf21 insect cells assessed as decrease in PGE2 release at 10 uM using arachidonic acid as substrate preincubated for 15 mins followed by arachidonic acid addition measured after 5 mins relative to control. Particulars: probe arachidonic acid.

Chain of CYP2D6 (P10635 whole entry, canonical isoform): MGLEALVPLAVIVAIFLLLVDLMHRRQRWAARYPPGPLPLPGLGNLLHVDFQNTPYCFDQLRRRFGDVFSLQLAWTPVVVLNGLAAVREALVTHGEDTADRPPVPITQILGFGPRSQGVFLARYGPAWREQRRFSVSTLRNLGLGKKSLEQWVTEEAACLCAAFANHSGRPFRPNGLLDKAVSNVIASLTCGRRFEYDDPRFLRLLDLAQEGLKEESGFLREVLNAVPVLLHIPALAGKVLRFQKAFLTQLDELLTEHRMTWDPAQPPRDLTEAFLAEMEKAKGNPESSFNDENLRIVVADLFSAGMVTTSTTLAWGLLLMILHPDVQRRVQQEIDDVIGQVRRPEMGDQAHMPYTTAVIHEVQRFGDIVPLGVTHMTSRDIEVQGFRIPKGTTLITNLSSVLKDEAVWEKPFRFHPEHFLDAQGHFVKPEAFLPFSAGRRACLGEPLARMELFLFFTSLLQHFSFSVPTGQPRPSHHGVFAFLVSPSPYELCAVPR

As a reminder, the inhibition is the change of the read-out against control, counted positive when it falls. For `CC1(C)Oc2cc(C#Cc3cc(Cl)ccc3F)ccc2-c2[nH]c(-c3c(F)cccc3Cl)nc21`, on CYP2D6, the inhibition at 20 min, 10 µM was found to be 26.6%.

Usually Cmax stands for the maximum level reached in the sampled fluid or tissue. For the molecule `CC1(C)Oc2cc(-c3cccc(OC(F)(F)F)c3)ccc2-c2[nH]c(-c3c(F)cccc3Cl)nc21`, the values for the inhibition in series [1] and in series [3] were 97.9% and 91.8%, respectively. For the same molecule, the concentration at 7 h in series [2] was in the range of 7.5 to 7.54 µM. The molecule also registered a maximum concentration (Cmax) in series [4] of 803 ng/mL. Moreover, the inhibition at 5 min, 10 µM on COX2 worked out at 24.2%.

Source of the values: ChEMBL document CHEMBL4028818, “Tricyclic 4,4-dimethyl-3,4-dihydrochromeno[3,4-d]imidazole derivatives as microsomal prostaglandin E2 synthase-1 (mPGES-1) inhibitors: SAR and in vivo efficacy in hyperalgesia pain model” (Bioorg Med Chem Lett, 2017).
